Measurements reported in ChEMBL document CHEMBL1759947, “Synthesis and evaluation of arylquinones as BACE1 inhibitors, β-amyloid peptide aggregation inhibitors, and destabilizers of preformed β-amyloid fibrils” (Bioorg Med Chem Lett, 2011).

How the values were obtained:
[1] = Inhibition of amyloid beta (25 to 35) aggregation for 4 days by Thioflavin-T fluorescence assay
In short: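 Aβ(25–35) dissolved at 1 mM in PBS (stock), diluted, mixed with quinone and held at 37 °C for 4 days; aggregation read by thioflavin-T fluorescence (ex 448/em 483 nm) after subtracting a ThT blank; IC50 derived.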

[2] = Induction of amyloid beta (25 to 35) disaggregation after 4 days by Thioflavin-T fluorescence assay
In short: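 Aβ(25–35) first held at 37 °C for 4 days to form fibrils, then exposed to quinone for another 4 days at 37 °C; remaining fibrils measured by thioflavin-T fluorescence (ex 448/em 483 nm) with ThT blank subtracted; IC50 derived.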

Beta-secretase 1 = Beta-secretase 1 (Homo sapiens, UniProt P56817); assay: Inhibition of human recombinant BACE1 preincubated after 1 hr by fluorescence assay
SH-SY5Y = assay: Cytotoxicity against human SH-SY5Y cells up to 20 uM for 24 hrs by MTT assay; format: cell-based
In short: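 SH-SY5Y neuroblastoma cells; viability by mitochondrial reduction of MTT to formazan, reported as percent cell death at a single concentration.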

Sequence of Beta-secretase 1 (P56817 whole entry): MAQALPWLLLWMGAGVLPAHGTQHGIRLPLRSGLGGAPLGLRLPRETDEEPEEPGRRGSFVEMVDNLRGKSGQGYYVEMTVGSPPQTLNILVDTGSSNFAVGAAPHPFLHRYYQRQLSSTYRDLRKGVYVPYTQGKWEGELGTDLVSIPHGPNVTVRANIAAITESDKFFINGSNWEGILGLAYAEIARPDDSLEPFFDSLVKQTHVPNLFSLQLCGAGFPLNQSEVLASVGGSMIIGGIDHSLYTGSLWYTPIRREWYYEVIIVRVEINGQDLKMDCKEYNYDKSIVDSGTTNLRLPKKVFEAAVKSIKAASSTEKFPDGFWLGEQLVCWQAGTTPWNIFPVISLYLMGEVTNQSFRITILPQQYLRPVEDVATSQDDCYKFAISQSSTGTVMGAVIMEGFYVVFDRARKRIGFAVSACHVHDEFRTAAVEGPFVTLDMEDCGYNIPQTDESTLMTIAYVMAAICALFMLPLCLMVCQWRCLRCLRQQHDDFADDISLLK

| SMILES | IC50 ([1]; read-out: IC50) [µM] | IC50 ([2]; read-out: IC50) [µM] | IC50 (Beta-secretase 1) [µM] | Activity (SH-SY5Y) | IC50 [1] | IC50 [2] |
| --- | --- | --- | --- | --- | --- | --- |
| COc1cccc2c1C(=O)C(c1ccc(O)cc1)=CC2=O | 16.6 | 5.05 | 10.3 | Non-toxic | – | – |
| COc1ccc(C2=CC(=O)C(c3ccccc3)=CC2=O)cc1 | – | – | – | 56.29% | – | – |
| O=C1C=C(c2ccccc2)C(=O)C(c2ccc(C(F)(F)F)cc2)=C1 | – | – | – | 100% | – | – |
| CC(=O)Oc1cc(-c2ccccc2)c(OC(C)=O)c(-c2ccccc2)c1 | – | – | 20 | Non-toxic | Not Active | Not Active |
| O=C1C(c2ccc(O)cc2)=CC(=O)c2c(O)cccc21 | – | – | 16.1 | Non-toxic | Not Active | Not Active |
| COc1ccc(C2=CC(=O)C(c3ccc(F)cc3)=CC2=O)cc1 | – | – | – | 66.22% | – | – |
| Oc1cc(-c2ccccc2)c(O)cc1-c1ccccc1 | > 50 | 14.3 | 16 | Non-toxic | – | – |
| COc1ccc(-c2cc(OC(C)=O)c(-c3ccc(OC)cc3)cc2OC(C)=O)cc1 | – | > 50 | 23.9 | Non-toxic | Not Active | – |
| O=C1C(c2ccccc2)=CC(=O)c2c(O)cccc21 | – | – | 12.6 | Non-toxic | Not Active | Not Active |
| O=C1C=C(c2ccc(F)cc2)C(=O)C=C1c1ccccc1 | – | – | – | 78.08% | – | – |
| COc1ccc(C2=CC(=O)C=C(c3ccc(F)cc3)C2=O)cc1 | – | – | – | 62.5% | – | – |
| CC(=O)Oc1cc(-c2ccc(C(F)(F)F)cc2)c(OC(C)=O)cc1-c1ccccc1 | > 50 | > 50 | – | Non-toxic | – | – |
| COc1ccc(C2=CC(=O)c3c(OC)cccc3C2=O)cc1 | 22.6 | – | 11.2 | Non-toxic | – | Not Active |
| COc1ccc(-c2cc(O)cc(-c3ccccc3)c2OC(C)=O)cc1 | – | – | 11.3 | Non-toxic | Not Active | Not Active |
| COc1ccc(-c2cc(O)cc(-c3ccccc3)c2O)cc1 | 17.8 | 8.24 | 9.1 | Non-toxic | – | – |
| COc1ccc(C2=CC(=O)C=C(c3ccccc3)C2=O)cc1 | 9.56 | 7.87 | 13.4 | Non-toxic | – | – |
| O=C1C=C(c2ccc(C(F)(F)F)cc2)C(=O)C=C1c1ccccc1 | 14.2 | 12.3 | 6.52 | Non-toxic | – | – |
| O=C1C=C(c2ccccc2)C(=O)c2c(O)cccc21 | – | – | 8.98 | Non-toxic | Not Active | Not Active |
| O=C1C=C(c2ccccc2)C(=O)c2ccccc21 | – | – | 9.33 | Non-toxic | Not Active | Not Active |
| O=C1C=C(c2ccccc2)C(=O)C(c2ccccc2)=C1 | 9.28 | 9 | 11.4 | Non-toxic | – | – |
| O=C1C=C(c2ccccc2)C(=O)C=C1c1ccccc1 | – | – | – | Toxic | – | – |
| COc1ccc(C2=CC(=O)C(c3ccc(OC)cc3)=CC2=O)cc1 | 6.37 | 7.15 | 23.3 | Non-toxic | – | – |
| O=C1C=C(c2ccc(O)cc2)C(=O)c2ccccc21 | – | – | 8.22 | Non-toxic | Not Active | Not Active |
| COc1ccc(-c2cc(OC(C)=O)cc(-c3ccccc3)c2OC(C)=O)cc1 | – | – | 11.1 | Non-toxic | Not Active | Not Active |
